ChEMBL document CHEMBL4371053, “A novel tetrazole analogue of resveratrol is a potent anticancer agent” (Bioorg Med Chem Lett, 2019)

Experiments:
ACHN = test: Growth inhibition of human ACHN cells incubated for 48 hrs by sulforhodamine B assay; format: functional
In short: (§1)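 NCI-60 five-dose study at 10⁻⁴, 10⁻⁵, 10⁻⁶, 10⁻⁷ and 10⁻⁸ M, 48 h incubation. Growth determined from sulforhodamine B optical density before and after exposure, relative to vehicle control and time-zero counts. GI₅₀ is the molar concentration giving 50% growth inhibition.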

HCT-15 = test: Growth inhibition of human HCT15 cells incubated for 48 hrs by sulforhodamine B assay; format: functional; conditions: HCT-15, 48 h; in short: as §1
COLO 205 = test: Growth inhibition of human COLO205 cells incubated for 48 hrs by sulforhodamine B assay; format: functional; conditions: COLO 205, 48 h; in short: as §1
IGROV-1 = test: Growth inhibition of human IGROV1 cells incubated for 48 hrs by sulforhodamine B assay; format: functional; conditions: IGROV-1, 48 h; in short: as §1
DU-145 [1] = test: Growth inhibition of human DU145 cells at 10 uM after 48 hrs by sulforhodamine B assay relative to control; format: functional; conditions: DU-145, 48 h, values are per cent of control
In short: (§2)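 NCI-60 single-dose screen. Cells exposed to 10⁻⁵ M or to vehicle for 48 h. Growth measured by sulforhodamine B optical density before and after exposure. Reported as percent growth relative to vehicle control and to time-zero cell number; negative values indicate cell kill.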

HCT-116 = test: Growth inhibition of human HCT116 cells incubated for 48 hrs by sulforhodamine B assay; format: functional; conditions: HCT-116, 48 h; in short: as §1
A498 = test: Growth inhibition of human A498 cells at 10 uM after 48 hrs by sulforhodamine B assay relative to control; format: functional; conditions: A498, 48 h, values are per cent of control; in short: as §2
RXF 393 = test: Growth inhibition of human RXF393 cells incubated for 48 hrs by sulforhodamine B assay; format: functional; conditions: RXF 393, 48 h; in short: as §1
HOP-62 = test: Growth inhibition of human HOP62 cells incubated for 48 hrs by sulforhodamine B assay; format: functional; conditions: HOP-62, 48 h; in short: as §1
SK-MEL-2 = test: Growth inhibition of human SK-MEL-2 cells incubated for 48 hrs by sulforhodamine B assay; format: functional; conditions: SK-MEL-2, 48 h; in short: as §1
NCI-H522 [2] = test: Growth inhibition of human NCI-H522 cells at 10 uM after 48 hrs by sulforhodamine B assay relative to control; format: functional; conditions: NCI-H522, 48 h, values are per cent of control; in short: as §2
OVCAR-3 [3] = test: Growth inhibition of human OVCAR3 cells incubated for 48 hrs by sulforhodamine B assay; format: functional; conditions: OVCAR-3, 48 h; in short: as §1
Hs-578T = test: Growth inhibition of human Hs578T cells incubated for 48 hrs by sulforhodamine B assay; format: functional; in short: as §1
SF-539 = test: Growth inhibition of human SF539 cells incubated for 48 hrs by sulforhodamine B assay; format: functional; conditions: SF-539, 48 h; in short: as §1
MOLT-4 = test: Growth inhibition of human MOLT4 cells incubated for 48 hrs by sulforhodamine B assay; format: functional; conditions: MOLT-4, 48 h; in short: as §1
MDA-MB-468 = test: Growth inhibition of human MDA-MB-468 cells incubated for 48 hrs by sulforhodamine B assay; format: functional; conditions: MDA-MB-468, 48 h; in short: as §1
NCI-H460 = test: Growth inhibition of human NCI-H460 cells at 10 uM after 48 hrs by sulforhodamine B assay relative to control; format: functional; conditions: NCI-H460, 48 h, values are per cent of control; in short: as §2
HOP-92 = test: Growth inhibition of human HOP92 cells incubated for 48 hrs by sulforhodamine B assay; format: functional; conditions: HOP-92, 48 h; in short: as §1
LOX IMVI = test: Growth inhibition of human LOXIMVI cells incubated for 48 hrs by sulforhodamine B assay; format: functional; in short: as §1
MDA-MB-231 = test: Growth inhibition of human MDA-MB-231 cells incubated for 48 hrs by sulforhodamine B assay; format: functional; conditions: MDA-MB-231, 48 h; in short: as §1
KM12 [4] = test: Growth inhibition of human KM12 cells at 10 uM after 48 hrs by sulforhodamine B assay relative to control; format: functional; conditions: KM12, 48 h, values are per cent of control; in short: as §2
A549 = test: Growth inhibition of human A549/ATCC cells incubated for 48 hrs by sulforhodamine B assay; format: functional; conditions: A549, 48 h; in short: as §1
MCF7 = test: Growth inhibition of human MCF7 cells incubated for 48 hrs by sulforhodamine B assay; format: functional; conditions: MCF7, 48 h; in short: as §1
HL-60(TB) = test: Growth inhibition of human HL-60(TB) cells incubated for 48 hrs by sulforhodamine B assay; format: functional; conditions: HL-60, 48 h; in short: as §1
NCI-H522 [5] = test: Growth inhibition of human NCI-H522 cells incubated for 48 hrs by sulforhodamine B assay; format: functional; conditions: NCI-H522, 48 h; in short: as §1
NCI/ADR-RES = test: Growth inhibition of human NCI/ADR-RES cells incubated for 48 hrs by sulforhodamine B assay; format: functional; in short: as §1
DU-145 [6] = test: Growth inhibition of human DU145 cells incubated for 48 hrs by sulforhodamine B assay; format: functional; conditions: DU-145, 48 h; in short: as §1
[7] = Cytotoxicity against stromal cells (unknown origin) assessed as reduction in cell viability by alamar blue assay; format: cell-based; conditions: read-out: LD50 (the source's name)
HT-29 = test: Growth inhibition of human HT-29 cells incubated for 48 hrs by sulforhodamine B assay; format: functional; conditions: HT-29, 48 h; in short: as §1
SK-MEL-5 = test: Growth inhibition of human SK-MEL-5 cells incubated for 48 hrs by sulforhodamine B assay; format: functional; conditions: SK-MEL-5, 48 h
In short: (§3)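 NCI-60 screen run per Rubinstein protocol. Sulforhodamine B optical density was read before and after 48 h exposure to compound or vehicle. The single-dose pass at 10⁻⁵ M reported percent growth relative to vehicle control and time-zero cell number. The five-dose follow-up used 10⁻⁴ to 10⁻⁸ M, giving GI₅₀ as the molar concentration causing 50% growth inhibition.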

MDA-MB-435 [8] = test: Growth inhibition of human MDA-MB-435 cells incubated for 48 hrs by sulforhodamine B assay; format: functional; conditions: MDA-MB-435, 48 h; in short: as §1
CCRF-CEM = test: Growth inhibition of human CCRF-CEM cells incubated for 48 hrs by sulforhodamine B assay; format: functional; in short: as §1
NCI-H23 = test: Growth inhibition of human NCI-H23 cells incubated for 48 hrs by sulforhodamine B assay; format: functional; conditions: NCI-H23, 48 h; in short: as §1
OVCAR-3 [9] = test: Growth inhibition of human OVCAR3 cells at 10 uM after 48 hrs by sulforhodamine B assay relative to control; format: functional; conditions: OVCAR-3, 48 h, values are per cent of control; in short: as §2
SK-OV-3 = test: Growth inhibition of human SKOV3 cells incubated for 48 hrs by sulforhodamine B assay; format: functional; conditions: SK-OV-3, 48 h; in short: as §3
KM12 [10] = test: Growth inhibition of human KM12 cells incubated for 48 hrs by sulforhodamine B assay; format: functional; conditions: KM12, 48 h; in short: as §1
M14 = test: Growth inhibition of human M14 cells incubated for 48 hrs by sulforhodamine B assay; format: functional; conditions: M14, 48 h; in short: as §1
OVCAR-4 = test: Growth inhibition of human OVCAR4 cells incubated for 48 hrs by sulforhodamine B assay; format: functional; conditions: OVCAR-4, 48 h; in short: as §1
MDA-MB-435 [11] = test: Growth inhibition of human MDA-MB-435 cells at 10 uM after 48 hrs by sulforhodamine B assay relative to control; format: functional; conditions: MDA-MB-435, 48 h, values are per cent of control; in short: as §2
HCC 2998 = test: Growth inhibition of human HCC2998 cells incubated for 48 hrs by sulforhodamine B assay; format: functional; conditions: HCC 2998, 48 h; in short: as §1

Compound | GI50 (ACHN) [nM] | GI50 (HCT-15) [nM] | GI50 (COLO 205) [nM] | GI50 (IGROV-1) [nM] | growth, % of control at 10 µM (DU-145 [1]) [%] | GI50 (HCT-116) [nM] | growth, % of control at 10 µM (A498) [%] | GI50 (RXF 393) [nM] | GI50 (HOP-62) [nM] | GI50 (SK-MEL-2) [nM] | growth, % of control at 10 µM (NCI-H522 [2]) [%] | GI50 (OVCAR-3 [3]) [nM] | GI50 (Hs-578T) [nM] | GI50 (SF-539) [nM] | GI50 (MOLT-4) [nM] | GI50 (MDA-MB-468) [nM] | growth, % of control at 10 µM (NCI-H460) [%] | GI50 (HOP-92) [nM] | GI50 (LOX IMVI) [nM] | GI50 (MDA-MB-231) [nM] | also measured
COc1ccc(/C(=C/c2ccc3ccccc3c2)c2nnn[nH]2)cc1OC | 11300 | 2920 | 2270 | 4230 | 20.9 | 2420 | 14.5 | 2480 | 2330 | 4360 | -2.85 | 1690 | 2230 | 2380 | 4160 | 21500 | 14.1 | 4590 | 5630 | 12500 | growth, % of control at 10 µM (KM12 [4]): 24.5%; GI50 (A549): 3800 nM; GI50 (MCF7): 4120 nM; GI50 (HL-60(TB)): 2560 nM; GI50 (NCI-H522 [5]): 1140 nM; GI50 (NCI/ADR-RES): 1030 nM; GI50 (DU-145 [6]): 3530 nM; CC50 [7]: > 50000 nM; GI50 (HT-29): 2690 nM; GI50 (SK-MEL-5): 4680 nM; GI50 (MDA-MB-435 [8]): 300 nM; GI50 (CCRF-CEM): 3330 nM; GI50 (NCI-H23): 5290 nM; growth, % of control at 10 µM (OVCAR-3 [9]): -17.3%; GI50 (SK-OV-3): 3630 nM; GI50 (KM12 [10]): 2790 nM; GI50 (M14): 1900 nM; GI50 (OVCAR-4): 7780 nM; growth, % of control at 10 µM (MDA-MB-435 [11]): -41%; GI50 (HCC 2998): 5200 nM
COc1ccc(/C=C(/c2cc(OC)c(OC)c(OC)c2)c2nnn[nH]2)cc1O | < 10 | < 10 | 970 | < 10 | 3.41 | < 10 | -3.5 | < 10 | < 10 | < 10 | -6.32 | < 10 | < 10 | < 10 | < 10 | < 10 | 2.67 | < 10 | < 10 | < 10 | growth, % of control at 10 µM (KM12 [4]): -1.73%; GI50 (A549): < 10 nM; GI50 (MCF7): < 10 nM; GI50 (HL-60(TB)): < 10 nM; GI50 (NCI-H522 [5]): < 10 nM; GI50 (NCI/ADR-RES): < 10 nM; GI50 (DU-145 [6]): < 10 nM; CC50 [7]: > 50000 nM; GI50 (HT-29): 2200 nM; GI50 (SK-MEL-5): < 10 nM; GI50 (MDA-MB-435 [8]): < 10 nM; GI50 (CCRF-CEM): < 10 nM; GI50 (NCI-H23): < 10 nM; growth, % of control at 10 µM (OVCAR-3 [9]): -8.5%; GI50 (SK-OV-3): < 10 nM; GI50 (KM12 [10]): < 10 nM; GI50 (M14): < 10 nM; GI50 (OVCAR-4): < 10 nM; growth, % of control at 10 µM (MDA-MB-435 [11]): -8.4%; GI50 (HCC 2998): < 10 nM
